From PMC6178977 (Advanced functional materials, 2017)

Columns and labels:
HCT116 cells = experiment: In vitro cytotoxicity, 72 h treatment; format: cell-based; settings: Homo sapiens, HCT-116, 72 h
Colo 205 cells = experiment: In vitro cytotoxicity, 72 h treatment; format: cell-based; settings: Homo sapiens, COLO 205, 72 h
[1] = tested on: subcutaneous HCT-116 xenograft; experiment: Tumor regression in subcutaneous HCT-116 xenograft model; format: in vivo, mice
[2] = cited from earlier work
[3] = Pyrene fluorescence assay; format: physicochemical
Procedure, shortened: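 Pyrene served as fluorescent probe across a dilution series of polypeptide or conjugate. The I₁/I₃ ratio (370−373 nm peak over 381−384 nm peak) was plotted against polypeptide concentration. CAC was taken from the sigmoidal transition, which reflects nanoparticle disassembly and release of pyrene into the aqueous phase.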

Row | Compound | IC50 (HCT116 cells) [nM] | IC50 (Colo 205 cells) [nM] | tumor volume lower than PBS treated animals ([1]; 12 days after treatment) | median survival time ([1]; HCT-116 xenograft, 25 mg.kg^−1 day 0, 2, 4, Kaplan–Meier, n=6) [days] | plasma half-life [2] | CAC (critical aggregation concentration) [3] [µM]
1 | Nc1ccn([C@@H]2O[C@H](CO)[C@@H](O)C2(F)F)c(=O)n1 [GEM, gemcitabine] | 4.1 | 46.4 | ~ 3 fold | 21 | ~ 10 minutes | –
2 | (VPGAG)160–(YG)6–(CGG)8 [ATBP] | – | – | – | – | – | 3.6
